In PMC10763849 (Journal of Enzyme Inhibition and Medicinal Chemistry, 2023):

System: HCT116 (KRAS(mut)/p53(wt)) cells xenograft
Assay: In vivo anti-tumour activity, HCT116 xenograft
Set-up: species or system BALB/c nude mice
Settings: i.p. 10 mg/kg, every 3 d, five times; for body weight changes: BALB/c nude mice; for tumour volume compared with the vehicle group: HCT116 xenograft
Procedure, shortened: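 Six-week-old BALB/c nude mice received 1 × 10^7 HCT116 cells in 200 µL subcutaneously in the right flank. At 80–120 mm3, mice were randomised into four groups of 5. They were dosed i.p. in PBS pH 7.4 (0.2 ml) every 3 days ×5: vehicle or test compound at 1, 10 or 20 mg/kg; a second study used 10 mg/kg with reference inhibitors. Tumour volume was (min² × max)/2, with body weight recorded; mean ± SD.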

SMILES	body weight changes	tumour volume compared with the vehicle group
O=C(CCCCCCC(=O)Nc1ccccc1)NO [SAHA, Vorinostat]	stable trend	smaller than that of the vehicle group
CN1CCN(Cc2ccc(Nc3ncc(Cl)c(Nc4ccccc4S(=O)(=O)N(C)C)n3)cc2)CC1 [TP0903]	stable trend	smaller than that of the vehicle group
